According to ChEMBL document CHEMBL1817601, “6,7-Dihydro-5H-cyclopenta[d]pyrazolo[1,5-a]pyrimidines and their derivatives as novel corticotropin-releasing factor 1 receptor antagonists” (Bioorg Med Chem, 2011):
Active and inactive are the calls of the source. The rule behind the calls is not given here.

Experiments:
[1] = molecular target: T1, Corticotropin-releasing factor receptor 1 (Homo sapiens, UniProt P34998); assay: Displacement of [125I]CRF from human corticotropin-releasing factor receptor 1 expressed in CHO-K1 cells after 2 hrs by gamma counting; type: cell-based
T1 sequence (P34998 whole entry): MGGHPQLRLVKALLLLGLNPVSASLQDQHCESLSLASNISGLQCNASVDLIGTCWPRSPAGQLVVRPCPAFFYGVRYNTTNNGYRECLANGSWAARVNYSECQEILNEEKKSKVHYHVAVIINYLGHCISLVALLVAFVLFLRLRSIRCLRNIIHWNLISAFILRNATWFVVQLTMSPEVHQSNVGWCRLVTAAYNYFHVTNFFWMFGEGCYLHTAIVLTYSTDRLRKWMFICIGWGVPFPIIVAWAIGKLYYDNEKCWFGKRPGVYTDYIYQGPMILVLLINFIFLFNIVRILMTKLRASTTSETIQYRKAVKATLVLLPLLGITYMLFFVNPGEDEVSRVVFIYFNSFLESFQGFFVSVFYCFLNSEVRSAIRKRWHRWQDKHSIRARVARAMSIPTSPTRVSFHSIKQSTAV
In short: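 Crude membranes prepared from CRF1-expressing CHO-K1 cells in 50 mmol/l Tris-HCl with 10 mmol/l MgCl2, 2 mmol/l EDTA and aprotinin. Membranes incubated with 0.5 nmol/l (stock) ¹²⁵I human/rat CRF and compound (1–10,000 nmol/l) for 2 h at room temperature. Reaction ended by centrifugation, pellet washed with PBS/0.01% Triton X-100. IC50 of specific binding taken from concentration–response curves.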

[2] = molecular target: T1, Corticotropin-releasing factor receptor 1; assay: Antagonist activity at human corticotropin-releasing factor receptor 1 expressed in CHO-K1 cells assessed as inhibition of CRF-induced cAMP production after 15 mins by enzyme immunoassay; type: functional, cell-based
In short: (§1)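 CHO-K1 cells expressing CRF1 seeded at 1 × 10⁴ cells/well and incubated overnight. Cells washed with F-12, then preincubated 10 min at 37 °C in F-12 with 1 mmol/l IBMX. Compound (1–10,000 nmol/l) added with medium containing 10 nmol/l CRF (stock), then 15 min at 37 °C. Cells chilled and cAMP measured by enzyme immunoassay, blank-corrected; IC50 taken from concentration–response curves.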

Rattus norvegicus [3] = assay: Anxiolytic activity in swim stress-loaded Sprague-Dawley rat assessed as increase in time spent in open arms at 3 mg/kg, po after 1 hr by plus-maze test; type: functional, organism-based; set-up: dose 3 mg/kg
In short: (§2)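 Male Sprague–Dawley rats (230–280 g) given 0.5% MC vehicle or compound orally 1 h before testing. Rats forced to swim 90 s in 22 °C water, then placed at the maze centre facing a closed arm. Behaviour video-tracked for 5 min; time in open arms and open-arm entries scored. 16 rats per group, mean ± S.E.; Dunnett test against vehicle.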

[4] = Tmax in rat at 3 mg/kg, po; type: ADME, organism-based; set-up: dose 3 mg/kg, route oral; details: in vivo
In short: (§3)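 Fasted male rats (n = 4) given 3 mg/kg orally in saline with 0.5% MC (w/v). Jugular vein blood (heparinized syringe) taken at 1, 2, 4, 6, 8, 24, 48, 72 h. Plasma obtained by centrifugation and stored at −70 °C. AUC, Cmax, Tmax and T1/2 derived from the plasma concentration time course.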

[5] = Cmax in rat at 3 mg/kg, po; type: ADME, organism-based; set-up: dose 3 mg/kg, route oral; details: in vivo; in short: as §3
Rattus norvegicus [6] = assay: Anxiolytic activity in swim stress-loaded Sprague-Dawley rat assessed as increase in time spent in open arms at 10 mg/kg, po after 1 hr by plus-maze test; type: functional, organism-based; set-up: dose 10 mg/kg; in short: as §2
[7] = Volume of distribution at steady state in rat at 0.3 mg/kg, iv; type: ADME, organism-based; set-up: dose 0.3 mg/kg, route intravenous; details: in vivo, read-out: Vdss
In short: (§4)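 Fasted male rats (n = 4) dosed intravenously at 0.3 mg/kg. Samples ice-chilled and centrifuged to plasma, then stored at −70 °C. AUC, T1/2, Vss and CL taken from the plasma concentration time course.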

[8] = Half life in rat at 3 mg/kg, po; type: ADME, organism-based; set-up: dose 3 mg/kg, route oral; details: in vivo; in short: as §3
[9] = molecular target: T2, Corticotropin-releasing factor receptor 1 (Rattus norvegicus, UniProt P35353); assay: Antagonist activity at rat corticotropin-releasing factor receptor 1 expressed in CHO-K1 cells assessed as inhibition of CRF-induced cAMP production after 15 mins by enzyme immunoassay; type: functional, cell-based; in short: as §1
T2 sequence (P35353 whole entry): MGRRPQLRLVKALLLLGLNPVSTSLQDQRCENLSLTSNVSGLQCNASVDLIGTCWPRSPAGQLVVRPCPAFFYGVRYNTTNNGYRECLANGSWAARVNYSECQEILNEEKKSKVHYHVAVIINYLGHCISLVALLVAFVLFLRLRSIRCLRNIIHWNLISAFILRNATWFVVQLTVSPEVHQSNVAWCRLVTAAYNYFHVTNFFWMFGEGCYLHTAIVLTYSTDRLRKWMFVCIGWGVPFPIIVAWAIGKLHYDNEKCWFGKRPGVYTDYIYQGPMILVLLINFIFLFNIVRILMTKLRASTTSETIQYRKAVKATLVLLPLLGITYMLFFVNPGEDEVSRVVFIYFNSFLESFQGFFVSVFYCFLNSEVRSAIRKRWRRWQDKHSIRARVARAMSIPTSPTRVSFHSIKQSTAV

[10] = AUC (infinity) in rat at 3 mg/kg, po; type: ADME, organism-based; set-up: time infinity, dose 3 mg/kg, route oral; details: plasma; in short: as §3
[11] = Oral bioavailability in rat at 3 mg/kg; type: ADME, organism-based; details: in vivo
[12] = AUC (infinity) in rat at 0.3 mg/kg, iv; type: ADME, organism-based; set-up: time infinity, dose 0.3 mg/kg, route intravenous; details: plasma; in short: as §4
[13] = molecular target: T2, Corticotropin-releasing factor receptor 1; assay: Displacement of [125I]CRF from corticotropin-releasing factor receptor 1 in rat brain membranes after 2 hrs by gamma counting; type: cell membranes
[14] = Ratio of drug level in brain to plasma in rat at 3 mg/kg, po after 1 hr; type: ADME, organism-based; set-up: dose 3 mg/kg, route oral; details: read-out: BPR
[15] = Total clearance in rat at 0.3 mg/kg, iv; type: ADME, organism-based; set-up: dose 0.3 mg/kg, route intravenous; details: in vivo; in short: as §4
[16] = Half life in rat at 0.3 mg/kg, iv; type: ADME, organism-based; set-up: dose 0.3 mg/kg, route intravenous; details: in vivo; in short: as §4

| Compound | IC50 [1] | EC50 [2] | also measured |
| --- | --- | --- | --- |
| CCC(CC)Nc1c2c(nc3c(-c4ccc(OC)cc4Cl)c(C)nn13)CCO2 | 0.007 µM | 0.004 µM | – |
| CCC(CC)Nc1c2c(nc3c(-c4ccc(OC)cc4C)c(C)nn13)CCO2 | 0.031 µM | 0.64 µM | – |
| CCC(CC)Nc1c2c(nc3c(-c4ccc(OC)cc4C)c(C)nn13)CSC2 | 0.037 µM | 0.15 µM | – |
| CCC(CC)Nc1c2c(nc3c(-c4ccc(OC)cc4SC)c(C)nn13)CCC2 | 0.049 µM | – | – |
| CCC(CC)Nc1c2c(nc3c(-c4ccc(OC)cc4C)c(C)nn13)CCS2 | 0.08 µM | – | – |
| CCC(CC)Nc1c2c(nc3c(-c4ccc(Cl)cc4Cl)c(C)nn13)CCC2 | 0.037 µM | 0.2 µM | – |
| CCC(CC)Nc1c2c(nc3c(-c4ccc(OC)cc4Cl)c(C)nn13)CCC2 [ONO-2333MS] | 0.004 µM | 0.04 µM | Activity (Rattus norvegicus [3]): Active; Tmax [4]: 1 h; Cmax [5]: 87.1 ng/mL; Activity (Rattus norvegicus [6]): Active; Vd [7]: 1.78 L/kg; half-life [8]: 7.8 h; EC50 [9]: 0.04 µM; AUC(0-inf) [10]: 608 ng·h/mL; bioavailability [11]: 22%; AUC(0-inf) [12]: 278 ng·h/mL; IC50 [13]: 0.007 µM; Kp at 1 h [14]: 0.4; clearance [15]: 18 mL/min/kg; half-life [16]: 4.7 h |
| CCC(CC)Nc1c2c(nc3c(-c4ccc(OC)cc4Cl)c(C)nn13)COC2 | 0.022 µM | 0.066 µM | – |
| CCC(CC)Nc1c2c(nc3c(-c4ccc(C)cc4C)c(C)nn13)CCC2 | 0.072 µM | 0.92 µM | – |
| CCOc1ccc(-c2c(C)nn3c(NC(CC)CC)c4c(nc23)CCC4)c(Cl)c1 | 0.071 µM | – | – |
| CCC(CC)Nc1c2c(nc3c(-c4ccc(OC)cc4C)c(C4CCC4)nn13)CCC2 | 0.49 µM | – | – |
| CCC(CC)Nc1c2c(nc3c(-c4ccc(OC)cc4C)c(C(F)(F)F)nn13)CCC2 | 0.059 µM | – | – |
| CCC(CC)Nc1c2c(nc3c(-c4ccc(OC)cc4C)c(C)nn13)CCC2 | 0.037 µM | 0.17 µM | – |
| CCC(CC)Nc1c2c(nc3c(-c4ccc(OC)cc4Cl)c(C)nn13)OCC2 | 0.084 µM | 0.008 µM | – |
| CCC(CC)Nc1c2c(nc3c(-c4ccc(OC)c(OC)c4)c(C)nn13)CCC2 | 0.6 µM | – | – |
| CCC(CC)Nc1c2c(nc3c(-c4ccc(OC(F)F)cc4Cl)c(C)nn13)CCC2 | 0.003 µM | 0.2 µM | – |
| CCC(CC)Nc1c(C)c(C)nc2c(-c3ccc(OC)cc3Cl)c(C)nn12 | 0.049 µM | 0.1 µM | – |
| CCC(CC)Nc1cc(C)nc2c(-c3ccc(OC)cc3Cl)c(C)nn12 | 0.006 µM | 0.031 µM | – |
| CCC(CC)Nc1c2c(nc3c(-c4ccc(OC)cc4C)c(C)nn13)CCN2 | 0.17 µM | – | – |
| CCC(CC)Nc1c2c(nc3c(-c4ccc(OC)cc4C)c(C)nn13)COC2 | 0.035 µM | 0.075 µM | – |
| CCC(CC)Nc1c2c(nc3c(-c4ccc(F)cc4C)c(C)nn13)CCC2 | 0.093 µM | – | – |
| CCc1nn2c(NC(CC)CC)c3c(nc2c1-c1ccc(OC)cc1C)CCC3 | 0.097 µM | – | – |
| CCC(CC)Nc1c2c(nc3c(-c4c(C)cc(OC)cc4C)c(C)nn13)CCC2 | 0.009 µM | 0.08 µM | – |
| CCC(CC)Nc1c2c(nc3c(-c4ccc(N(C)C)cc4C)c(C)nn13)CCC2 | 0.038 µM | – | – |
| CCC(CC)Nc1c2c(nc3c(-c4ccc(OC(F)(F)F)cc4Cl)c(C)nn13)CCC2 | 0.015 µM | – | – |
| CCC(CC)Nc1c2c(nc3c(-c4cc(C)ccc4C)c(C)nn13)CCC2 | 0.82 µM | – | – |
| CCC(CC)Nc1c2c(nc3c(-c4ccc(OC)cc4C)cnn13)CCC2 | 0.24 µM | – | – |
| CCC(CC)Nc1c2c(nc3c(-c4ccc(OC)cc4C)c(CSC)nn13)CCC2 | 0.62 µM | – | – |
| CCC(CC)Nc1c2c(nc3c(-c4cc(C)c(OC)cc4C)c(C)nn13)CCC2 | 0.022 µM | 0.047 µM | – |
| CCC(CC)Nc1cc(C)nc2c(-c3ccc(OC)cc3C)c(C)nn12 | – | – | IC50 [2]: 0.01 µM |
